Reference: PubChem BioAssay
Activity calls are given as the source filed them. Unless noted, no stated cut-off is given here; in the data, active means inhibition above about 30%; inactive means the rest.

Experiments:
[1] = Her2 expression decrease, cell viability multiplex – SKBR3 breast tumor cells, AlphaScreen, ATP viability, primary screen (AID 461;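 active means Her2 level under about 52% in both replicate screens, with viability over 70% of control, limit read from the data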;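 on Her2 level: lower value means less Her2 protein in the cells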;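 on viability: percent of carrier control wells set as 100% viability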); conditions: SKBR3 Her2 protein level, 18-24 h, measured here: SKBR3 viability, ATP luminescence, at 10 µM
[2] = target: Receptor tyrosine-protein kinase erbB-2 (Homo sapiens) (UniProt P04626); assay: as above; conditions: 18-24 h, at 10 µM, stronger effect = lower value
[3] = reduced viability of SK-BR-3 breast cancer cells – cell-based, 24 h, human, pilot screen (AID 572;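 active means viability at or below 10% of carrier control in both of two separate runs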;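 further: compound exposure lasted between 18 and 24 h rather than exactly 24 h; 100% = carrier-treated control wells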); conditions: SK-BR-3 viability, CellTiter-Glo luminescence, at 10 µM, stronger effect = lower value
[4] = HUVEC growth inhibition – cell-based, human, primary screen (AID 575;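 active means viability at or below 30% in both replicate assays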;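 further: 100% = median of untreated cell wells with 0.1% DMSO on each plate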); conditions: HUVEC proliferation, CellTiter-Glo luminescence, 72 h; at 10 µM; stronger effect = lower value
Method in brief: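 material = primary HUVEC, no more than 12 passages | input = 1250 cells per well | controls = vehicle and MePR control wells | measured by = CTG luminescence | times = 72 h compound incubation | format = collagen-coated 384-well format | read-out = % viability vs DMSO wells | doses = single 10 µM dose, 0.1% DMSO, from 5x medium stock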

[5] = H69AR cell proliferation blockers – human, duplicate replicates, primary screen (AID 580;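 active means viability at or under a set limit in both replicates, limit being median viability minus 3 SD, cut at about 48% in these data, passing the limit was not always enough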;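 further: 100% = mean luminescence of untreated wells and 0% = no signal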); conditions: H69AR lung tumor cells viability, ATP luminescence, 72 h; at 10 µM; stronger effect = lower value
[6] = MRP1 drug-resistance reversers in H69AR cells – cell-based, doxorubicin co-treatment, pilot screen (AID 601;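 active means viability loss from added drug above about 55%, and viability with drug at most 40%, in both replicates, limit read from the data, passing the limit was not always enough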); conditions: CellTiter-Glo, 72 h, at 10 µM; for differential viability (reversal): stronger effect = higher value
[7] = yeast transport mutant growth inhibition pilot in 384-well plates, post-Golgi transport modulator project (AID 636; in the data active means inhibition above about 31%); conditions: absorbance 615 nm, about 18 h, stronger effect = higher value
[8] = growth suppression of yeast trafficking mutant, preliminary HTS, modulators of trafficking downstream of Golgi apparatus project, 1536-format plate, OD 615 nm (AID 637); conditions: yeast transport mutant growth, absorbance 615 nm, 18 h; stronger effect = higher value
[9] = H69AR cells + 2 uM doxorubicin, measured here: viability with 2 uM doxorubicin, stronger effect = lower value
[10] = H69AR cells, compound alone cytotoxicity

Receptor tyrosine-protein kinase erbB-2 (Homo sapiens), sequence (P04626 whole entry, looked up): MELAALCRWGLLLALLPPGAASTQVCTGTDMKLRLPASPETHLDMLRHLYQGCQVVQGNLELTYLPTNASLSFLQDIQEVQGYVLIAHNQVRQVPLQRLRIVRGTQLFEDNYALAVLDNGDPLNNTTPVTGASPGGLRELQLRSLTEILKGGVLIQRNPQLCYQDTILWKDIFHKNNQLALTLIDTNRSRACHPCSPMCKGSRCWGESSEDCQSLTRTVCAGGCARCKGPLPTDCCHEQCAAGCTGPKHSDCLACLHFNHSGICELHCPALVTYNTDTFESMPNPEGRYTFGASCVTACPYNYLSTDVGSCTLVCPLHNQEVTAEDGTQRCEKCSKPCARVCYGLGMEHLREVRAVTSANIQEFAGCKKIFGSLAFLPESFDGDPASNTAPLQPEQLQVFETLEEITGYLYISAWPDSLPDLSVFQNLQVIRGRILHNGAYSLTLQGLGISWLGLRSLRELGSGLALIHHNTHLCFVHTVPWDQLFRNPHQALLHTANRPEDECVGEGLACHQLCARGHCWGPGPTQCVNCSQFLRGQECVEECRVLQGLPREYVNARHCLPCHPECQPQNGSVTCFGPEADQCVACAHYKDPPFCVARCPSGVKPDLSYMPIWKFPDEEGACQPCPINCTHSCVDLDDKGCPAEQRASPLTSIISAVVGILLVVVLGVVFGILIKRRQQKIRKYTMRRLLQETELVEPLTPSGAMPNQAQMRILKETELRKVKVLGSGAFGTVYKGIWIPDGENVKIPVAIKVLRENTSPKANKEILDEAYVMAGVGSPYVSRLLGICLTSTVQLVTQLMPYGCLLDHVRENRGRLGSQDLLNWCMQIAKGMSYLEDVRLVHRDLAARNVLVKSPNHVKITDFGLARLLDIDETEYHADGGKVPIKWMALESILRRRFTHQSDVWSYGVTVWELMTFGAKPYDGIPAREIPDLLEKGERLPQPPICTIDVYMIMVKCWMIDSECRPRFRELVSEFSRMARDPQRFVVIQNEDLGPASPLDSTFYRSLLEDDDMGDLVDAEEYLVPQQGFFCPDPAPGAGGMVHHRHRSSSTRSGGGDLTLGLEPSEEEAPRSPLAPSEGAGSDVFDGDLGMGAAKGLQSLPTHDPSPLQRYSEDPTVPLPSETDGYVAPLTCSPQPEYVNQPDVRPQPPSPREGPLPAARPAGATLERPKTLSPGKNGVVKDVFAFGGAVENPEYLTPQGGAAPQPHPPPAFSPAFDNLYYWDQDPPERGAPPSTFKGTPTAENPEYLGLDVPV

| SMILES | viability [1] [%] | Her2 level [2] | viability [3] | viability [4] | viability [5] | differential viability (reversal) ([6]; H69AR cells + 2 uM doxorubicin) | viability [6, 9] [%] | viability [6, 10] [%] | inhibition [7] | inhibition [8] |
| --- | --- | --- | --- | --- | --- | --- | --- | --- | --- | --- |
| CC(C)N(C(=O)CSc1nnc(-c2cc3ccccc3cc2O)n1Cc1ccco1)C(C)C | 90.5 | 76% (inactive) | 90.5% (inactive) | 66.4% (inactive) | 83.4% (inactive) | 1.54% (inactive) | 81.9 | 83.4 | -5.81% (inactive) | -0.66% (inactive) |
| CC1CCCC(C)N1C(=O)COC(=O)c1ccc[nH]c1=O (stereo not given) | 102 | 86% (inactive) | 102% (inactive) | 95.9% (inactive) | 97.7% (inactive) | -5.21% (inactive) | 103 | 97.7 | -4.49% (inactive) | 1.67% (inactive) |
| COc1ccccc1CNC(=O)N[C@@H](Cc1ccccc1)C(=O)O | 102 | 80% (inactive) | 102% (inactive) | 114% (inactive) | 93.2% (inactive) | 12.2% (inactive) | 81 | 93.2 | -5.81% (inactive) | 10.5% (inactive) |
| O=C(Nc1ncc(Br)s1)C1CCCN1S(=O)(=O)c1cccc2cccnc12 (stereo not given) | 93 | 81.5% (inactive) | 93% (inactive) | 87.4% (inactive) | 29.8% (active) | -10.8% (inactive) | 40.6 | 29.8 | -0.38% (inactive) | -1.5% (inactive) |
| O=C(c1cccnc1)N1CCc2ccccc21 | 74 | 77.5% (inactive) | 74% (inactive) | 88.1% (inactive) | 95% (inactive) | -16.3% (inactive) | 111 | 95 | -5.68% (inactive) | -0.16% (inactive) |
| c1ccc(-c2noc(C3CCCCC3)n2)nc1 | 91 | 96.5% (inactive) | 91% (inactive) | 114% (inactive) | 102% (inactive) | 11.2% (inactive) | 90.4 | 102 | 0.82% (inactive) | -2.7% (inactive) |
| Cc1nc2nc(Cc3ccccc3)[nH]n2c(=O)c1Cc1ccccc1 | 117 | 104% (inactive) | 117% (inactive) | 96.6% (inactive) | 96.2% (inactive) | 8.81% (inactive) | 87.4 | 96.2 | -0.53% (inactive) | 1.64% (inactive) |
| O=C(NCC(=O)N(c1ccc2c(c1)OCCO2)C(C(=O)NC1CCCC1)c1ccco1)c1ccco1 (stereo not given) | 92 | 102% (inactive) | 92% (inactive) | 97.2% (inactive) | 92.1% (inactive) | 13.4% (inactive) | 78.7 | 92.1 | -4.53% (inactive) | -9.05% (inactive) |
| COc1ccc(-n2nnnc2-c2cccc(OC)c2)cc1 | 102 | 87.5% (inactive) | 102% (inactive) | 45.3% (inactive) | 34.5% (active) | -26.5% (inactive) | 61.1 | 34.5 | -5.95% (inactive) | -1% (inactive) |
| Cc1[nH]c(=O)[nH]c(=O)c1S(=O)(=O)N1c2ccc(F)cc2CCC1C (stereo not given) | 97.5 | 90% (inactive) | 97.5% (inactive) | 100% (inactive) | 95.7% (inactive) | -3.9% (inactive) | 99.6 | 95.7 | -6.97% (inactive) | 3.17% (inactive) |
| COc1ccc(OC)c(C2/C(=C(\O)c3ccc4c(c3)OCCO4)C(=O)C(=O)N2CCCN(C)C)c1 (stereo not given) | 102 | 76.5% (inactive) | 102% (inactive) | 111% (inactive) | 101% (inactive) | 9.38% (inactive) | 91.3 | 101 | -4.05% (inactive) | -3.81% (inactive) |
| COC(=O)C1=C(C)OC(N)=C(C#N)C1c1c(C)nn(-c2ccccc2)c1Cl (stereo not given) | 89 | 118% (inactive) | 89% (inactive) | 70.7% (inactive) | 79.7% (inactive) | -6.99% (inactive) | 86.7 | 79.7 | -0.27% (inactive) | 16.6% (inactive) |
| COc1ccc(CN(C(=O)c2oc3ccccc3c2C)C2CCS(=O)(=O)C2)cc1 (stereo not given) | 86 | 112% (inactive) | 86% (inactive) | 83.6% (inactive) | 90.5% (inactive) | 8.78% (inactive) | 81.7 | 90.5 | -4.13% (inactive) | -11.1% (inactive) |
| COc1ccccc1-n1c(SCC(N)=O)nnc1-c1ccccc1 | 126 | 97% (inactive) | 126% (inactive) | 88.7% (inactive) | 87.7% (inactive) | -0.18% (inactive) | 87.8 | 87.7 | -7.11% (inactive) | 1.9% (inactive) |
| COc1cc(OC)c(NC(=O)c2ccco2)cc1Cl | 121 | 81.5% (inactive) | 121% (inactive) | 92.1% (inactive) | 84.7% (inactive) | -12.1% (inactive) | 96.9 | 84.7 | -3.95% (inactive) | 0% (inactive) |
| CCOC(=O)c1oc2ccccc2c1CSc1nnnn1-c1ccc(C)cc1 | 94.5 | 99% (inactive) | 94.5% (inactive) | 83.2% (inactive) | 69.3% (inactive) | -18.7% (inactive) | 88 | 69.3 | 2.08% (inactive) | -6.98% (inactive) |
| CCCn1c(SCC(=O)NCCc2ccccc2)nnc1-c1ccccn1 | 97.5 | 100% (inactive) | 97.5% (inactive) | 108% (inactive) | 93.9% (inactive) | -11.1% (inactive) | 105 | 93.9 | -2.8% (inactive) | -5.16% (inactive) |
| COc1ccc(C)cc1NC(=O)COCC(=O)O | 106 | 114% (inactive) | 106% (inactive) | 92.4% (inactive) | 103% (inactive) | 7.92% (inactive) | 95.2 | 103 | -6.89% (inactive) | -3.49% (inactive) |
| Cc1c(NC(=O)CN2c3cccc4cccc(c34)S2(=O)=O)c(=O)n(-c2ccccc2)n1C | 122 | 93% (inactive) | 122% (inactive) | 82.6% (inactive) | 102% (inactive) | 19.1% (inactive) | 82.5 | 102 | -4.27% (inactive) | 7.9% (inactive) |
